Data set [1] concerns MDA-MB-231. The experiment in a line: Cytotoxicity against human MDA-MB-231 cells measured after 48 hrs by MTT assay. The class given is functional, cell-based. The conditions noted are these: MDA-MB-231, 48 h.
Data set [2] can be described thus: Drug internalization in human MDA-MB-231 cell mitochondria assessed as appearance of green fluorescence throughout the cell at 5 uM measured after 2 hrs by DAPI/FITC/TxRed/Cy5 staining based confocal microscopy. The format is ADME. Particulars: mda-mb-231, 2 h. In short, it runs like this: (§1)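 Preparation was the same: 5 μM treatment at 37 °C in duplicate, then staining with CellMask Deep Red, MitoTracker Red FM and Hoechst, and 4% PFA fixation. Confocal Airyscan imaging at 40× used a 1 AU pinhole with gated channels: DAPI 410–508, FITC 493–571, TxRed 548–620 and Cy5 638–759 nm. Z-stacks gave orthogonal views, thresholded against untreated cells. Pearson's coefficient was calculated between the FITC and TxRed channels.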

The subject of data set [3] is MDA-MB-231. The experiment in a line: Cytotoxicity against human MDA-MB-231 cells measured after 48 hrs by resazurin dye based fluorescence assay. The format is functional, cell-based. Particulars: MDA-MB-231, 48 h. The essentials:
(§2)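 MDA-MB-231 cells in Leibovitz-L15 with 10% FBS, 10^4 cells/well, were allowed to adhere for 24 h at 37 °C. They were then exposed to a halving serial dilution from 250 to 0.98 μM (DMSO ≤0.5% final). Next came 10% resazurin for 4 h at 37 °C, with fluorescence read at λex 540 and λem […] nm. Assays used six technical replicates across three experiments. Results were expressed as % cell death, and IC50 was taken from regression (four-parameter logistic).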
(Resazurin is reduced to fluorescent resorufin, in cell work by metabolically active cells.)

Data set [4] is described as follows: Drug internalization in human MDA-MB-231 cells assessed as intracellular uptake at 5 uM measured after 30 mins by CellMask Deep Red plasma membrane/MitoTracker Red FM/Hoechst staining based fluorescence microscopy. The class given is ADME, cell-based. Particulars: mda-mb-231, 0.5 h. The essentials: (§3)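 Cells (1.9 × 10^4/well) adhered for 24 h and were then given 5 μM compound, in duplicate at 37 °C, alongside untreated controls. They were stained with CellMask Deep Red, MitoTracker Red FM and Hoechst for 30 min at RT, then fixed in 4% PFA. Epifluorescence high-content imaging at 40× used a FITC filter with 488 nm excitation. The untreated autofluorescence mean set the threshold, and green area per cell was quantified in μm2.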

Data set [5] is described as follows: Drug internalization in human MDA-MB-231 cells assessed as appearance of small blebs colocalization with mitochondria at 5 uM measured after 1 hr by DAPI/FITC/TxRed/Cy5 staining based confocal microscopy. The class given is ADME. The conditions noted are these: mda-mb-231, 1 h. In short, it runs like this: as §1
Data set [6] in a line: Drug internalization in human MDA-MB-231 cells assessed as increase in fluorescence at 5 uM measured after 30 mins by CellMask Deep Red plasma membrane/MitoTracker Red FM/Hoechst staining based fluorescence microscopy. The class given is ADME, cell-based. The conditions noted are these: mda-mb-231, 0.5 h. The essentials:
as §3

A short description of data set [7]: Drug internalization in human MDA-MB-231 cells assessed as increase in fluorescence at 5 uM measured after 1 hr by CellMask Deep Red plasma membrane/MitoTracker Red FM/Hoechst staining based fluorescence microscopy. The class given is ADME, cell-based. The conditions noted are these: mda-mb-231, 1 h. In short, it runs like this:
as §3

A short description of data set [8]: Drug internalization in human MDA-MB-231 cells assessed as uptake in cellular perimeter at 5 uM measured after 30 mins by CellMask Deep Red plasma membrane/MitoTracker Red FM/Hoechst staining based fluorescence microscopy. The class given is ADME, cell-based. Particulars: mda-mb-231, 0.5 h. The essentials:
as §3

Data set [9] concerns MDA-MB-231. Kind of data set: Cytotoxicity against human MDA-MB-231 cells measured after 24 hrs by resazurin dye based fluorescence assay. The format is functional, cell-based. The conditions noted are these: MDA-MB-231, 24 h. The essentials:
as §2

Data set [10] can be described thus: Drug internalization in human MDA-MB-231 cell mitochondria assessed as appearance of more clustered green fluorescence at 5 uM measured after 2 hrs by DAPI/FITC/TxRed/Cy5 staining based confocal microscopy. Particulars: mda-mb-231, 2 h. The format is ADME. In short, it runs like this: as §1
Data set [11] is described as follows: Drug internalization in human MDA-MB-231 cells assessed as interaction with mitochondria at 5 uM measured after 30 mins by DAPI/FITC/TxRed/Cy5 staining based confocal microscopy. Particulars: mda-mb-231, 0.5 h. The class given is ADME. In short, it runs like this: as §1
Data set [12] can be described thus: Drug internalization in human MDA-MB-231 cells assessed as appearance of diffuse layer of green fluorescence with small clusters inside the cell at 5 uM measured after 30 mins by DAPI/FITC/TxRed/Cy5 staining based confocal microscopy. The class given is ADME. Particulars: mda-mb-231, 0.5 h. The essentials: as §1
Data set [13] is described as follows: Potency index, ratio of Met10G IC50 to test compound IC50 for cytotoxicity against human MDA-MB-231 cells after 24 hrs. The format is functional.
Data set [14] in a line: Potency index, ratio of Met10G IC50 to test compound IC50 for cytotoxicity against human MDA-MB-231 cells after 48 hrs. The format is functional.

Broadly, the IC50 is the midpoint of a concentration-inhibition curve. `CCCCCCCCC[C@H](O)CC(=O)CCc1ccc(O)c(OC)c1` came in with a 50% inhibitory concentration (IC50) in data set [1] of 12.1 µM.
In the case of `CCCCCCCCCC(O)CC(=O)CCc1ccc(OC)c(OC)c1` (stereo unspecified), the Drug uptake entry in [2] is “Active”; in [4], “Active”; in data set [5] it was “Active”; in [6] it was “Active”; in data set [7] it was “Not_active”; in data set [8] it was “Active”. In addition, the Drug uptake result in [10], in data set [11] and in data set [12] was “Active” each time. Moreover, the IC50 came out at 26.9 µM in data set [3] and 45.6 µM in data set [9].
In the case of `COc1cc(Cl)ccc1OCCCCc1cn(CCCNC(=O)c2cc3ccc(O)cc3oc2=O)nn1`, the Drug uptake entry in data set [2] is given as “Active”; in data set [4], “Active”; in data set [5] it was “Active”; in data set [6] it was “Active”; in [7], “Not_active”; in data set [8] it was “Active”. In addition, the Drug uptake entry in [10], in [11] and in data set [12] was “Active” throughout. In addition, the IC50 worked out at 103 µM in [3] and 116 µM in data set [9].
As to `CCCCCCCCC[C@H](O)CC(=O)CCc1ccc(OCCCCc2cn(CCCNC(=O)c3cc4ccc(O)cc4oc3=O)nn2)c(OC)c1`, the Drug uptake entry in data set [2], in data set [4], in data set [5], in data set [6], in data set [7] and in data set [8] was “Active” each time. Further, the Drug uptake entry in [10], in data set [11] and in data set [12] was “Active” throughout. Besides, the values for the 50% inhibitory concentration (IC50) in data set [3] and in data set [9] were 2.3 µM and 19.1 µM, respectively. The “Ratio IC50” value in [13] is listed as 2; in data set [14], “<=10”.

The record behind these values is ChEMBL document CHEMBL6103663, “Enhanced Cytotoxicity of [10]-Gingerol-Coumarin-Triazole Hybrid as a Theranostic Agent for Triple Negative Breast Cancer” (ACS Med Chem Lett, 2025).
